The values below come from article PMC2828495 (Bioorganic & medicinal chemistry, 2010).

Molecules are shown by their SMILES.

Data set [1] concerns the target EcN68 SecA (Escherichia coli, UniProt P10408). The data set is described as follows: EcN68 SecA ATPase inhibition. The class given is biochemical, E. coli.
A short description of data set [2]: Solubility observation in the inhibition assay. The class given is physicochemical. To be noted: when approaching 100 µM.
The target of data set [3] is EcSecA (Escherichia coli, UniProt P10408). The data set is described as follows: Whole EcSecA ATPase inhibition. The class given is biochemical, E. coli. In outline: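 Full-length E. coli SecA was over-expressed from pT7-SecA and purified. Each reaction held 5 µg SecA, 2 mM ATP, 50 mM Tris-HCl pH 7.6, 20 mM KCl, 20 mM NH4Cl, 1 mM DTT, 2 mM Mg(OAc)2 and 10% DMSO, run at 40 °C for 40 min. Malachite green, then 34% citric acid, was added; after 40 min at room temperature A660 gave Pi. Activity was expressed as % of no-compound control, at least in triplicate, with IC50 from inhibition curves.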

Data set [4] deals with wild type E. coli strain MC4100. The data set is described as follows: Antimicrobial test. The class given is cell-based. To be noted: Figure 8.
In data set [5] the test system is leaky mutant NR698. Put plainly: Antimicrobial test. To be noted: Figure 8. The class given is cell-based, E. coli. The method, boiled down:
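E. coli NR698 (MC4100 imp4213), a strain with increased outer-membrane permeability. Log-phase cells at OD600 ~0.5 to 1.0 were diluted to OD600 0.05 and test compound (dissolved in DMSO) was added. Cultures containing 5% DMSO final were shaken at 37 °C, 1050 rpm, for 10 to 12 h. MIC was then determined.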

Sequence of EcN68 SecA (P10408 1-610): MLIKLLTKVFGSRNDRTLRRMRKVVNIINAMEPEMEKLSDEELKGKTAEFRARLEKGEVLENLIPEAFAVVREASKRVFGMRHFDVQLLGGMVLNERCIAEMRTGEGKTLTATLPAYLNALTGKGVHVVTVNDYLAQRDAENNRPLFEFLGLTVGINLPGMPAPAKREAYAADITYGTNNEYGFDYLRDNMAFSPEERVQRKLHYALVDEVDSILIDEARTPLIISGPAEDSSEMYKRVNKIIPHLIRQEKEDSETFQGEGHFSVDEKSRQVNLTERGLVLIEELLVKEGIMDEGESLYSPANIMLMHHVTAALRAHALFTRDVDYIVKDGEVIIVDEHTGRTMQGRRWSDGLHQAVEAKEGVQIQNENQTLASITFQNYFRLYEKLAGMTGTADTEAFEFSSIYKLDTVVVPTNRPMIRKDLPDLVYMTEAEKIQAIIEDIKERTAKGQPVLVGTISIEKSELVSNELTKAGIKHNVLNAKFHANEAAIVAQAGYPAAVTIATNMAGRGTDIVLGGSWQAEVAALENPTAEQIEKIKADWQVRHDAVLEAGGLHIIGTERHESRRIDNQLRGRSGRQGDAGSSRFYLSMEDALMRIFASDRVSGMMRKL
Sequence of EcSecA (P10408 whole entry): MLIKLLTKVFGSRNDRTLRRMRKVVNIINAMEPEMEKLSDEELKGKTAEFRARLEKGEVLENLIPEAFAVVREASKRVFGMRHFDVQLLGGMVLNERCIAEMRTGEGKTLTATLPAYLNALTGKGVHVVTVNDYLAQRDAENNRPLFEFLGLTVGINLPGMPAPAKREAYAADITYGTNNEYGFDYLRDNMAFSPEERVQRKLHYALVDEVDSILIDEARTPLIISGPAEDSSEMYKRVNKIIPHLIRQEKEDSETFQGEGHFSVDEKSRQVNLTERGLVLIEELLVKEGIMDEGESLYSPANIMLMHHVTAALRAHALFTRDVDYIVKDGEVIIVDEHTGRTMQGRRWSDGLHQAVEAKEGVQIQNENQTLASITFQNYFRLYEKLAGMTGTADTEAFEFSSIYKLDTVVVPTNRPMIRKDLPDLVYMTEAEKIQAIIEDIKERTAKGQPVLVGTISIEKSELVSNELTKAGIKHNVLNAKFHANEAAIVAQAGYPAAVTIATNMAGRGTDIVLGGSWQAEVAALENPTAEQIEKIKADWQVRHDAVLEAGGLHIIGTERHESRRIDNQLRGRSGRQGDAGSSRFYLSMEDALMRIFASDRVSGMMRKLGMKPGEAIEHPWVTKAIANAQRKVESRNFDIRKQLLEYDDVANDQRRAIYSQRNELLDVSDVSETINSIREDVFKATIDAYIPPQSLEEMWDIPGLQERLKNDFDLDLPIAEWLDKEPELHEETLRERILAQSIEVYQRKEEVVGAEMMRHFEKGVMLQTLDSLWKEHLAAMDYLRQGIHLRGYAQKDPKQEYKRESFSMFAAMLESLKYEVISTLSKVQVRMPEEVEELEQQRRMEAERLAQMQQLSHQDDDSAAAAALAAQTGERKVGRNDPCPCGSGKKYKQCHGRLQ

`N#Cc1c(-c2ccc(Br)cc2)nc(SCc2ccc(CSC3=NC(=O)C(C#N)C(c4ccc(Br)cc4)=N3)cc2)[nH]c1=O` (stereo not drawn) [16g, 2,2'-(α,α’-Xylene)bis(sulfanediyl)bis-(6-(4-bromophenyl)-5-cyano-4-oxopyrimidine)]: in data set [1], the “fold more potent than the hit compound(s)” value is given as 50 fold.

`Cc1onc(-c2c(F)cccc2Cl)c1C(=O)Nc1ccc(Sc2ccccc2)nc1Sc1ccccc1` [compound 1]: the solubility entry in data set [2] was “started having solubility problems when approaching 100 µM”.

Consider `N#Cc1c(-c2ccc(-c3ccccc3)cc2)nc(SCc2ccccc2)[nH]c1=O` [17h, S-Benzyl-5-cyano-6-(biphenyl-4-yl)-2-thiouracil], for which, in data set [3], 60 µM corresponded to half-maximal inhibition (IC50). Besides, the “antimicrobial activity (MIC) against MC4100” value in data set [4] is recorded as “neither 17h nor 16h exhibited inhibition effects”. Moreover, the “antimicrobial activity (MIC) against NR698” value in data set [5] is listed as “most potent inhibition effects”.

In the case of `N#Cc1c(-c2ccc(-c3ccccc3)cc2)nc(SCc2ccc(CSC3=NC(=O)C(C#N)C(c4ccc(-c5ccccc5)cc4)=N3)cc2)[nH]c1=O` (stereo not drawn) [16h, 2,2'-(α,α’-Xylene)bis(sulfanediyl)bis-(6-(biphenyl-4-yl)-5-cyano-4-oxopyrimidine)], the “antimicrobial activity (MIC) against MC4100” value in data set [4] was “neither 17h nor 16h exhibited inhibition effects”. In data set [5], the “antimicrobial activity (MIC) against NR698” value is “did not exhibit significantly antimicrobial activities”. In data set [1], the IC50 was found to be 2 µM and the “fold more potent than the hit compound(s)” value is 50 fold.

For orientation: IC50 means the concentration needed to halve the response being measured.
